Converted amounts (≈) assume the structure as drawn.
How the values were obtained:
Homo sapiens [1] = species on record: Homo sapiens; assay: Selectivity index, ratio of IC50 for CYP3A4 (unknown origin) to IC50 for human recombinant CYP11B2
Homo sapiens [2] = species on record: Homo sapiens; assay: Selectivity index, ratio of IC50 for human recombinant CYP11B1 to IC50 for human recombinant CYP11B2
Outline: (§1)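 Recombinant human CYP11B2 or CYP11B1. Substrate and product steroids both monitored by HPLC-MS. Selectivity taken as CYP11B1 IC50 / CYP11B2 IC50.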

[3] = Tmax in cynomolgus monkey at 1 mg/kg, po measured after 24 or 72 hrs; type: ADME, organism-based, Macaca fascicularis; settings: in vivo
Outline: (§2)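 Male cynomolgus monkeys dosed orally at 1 mg/kg in 0.5% CMC, 0.1% Tween-80, 1% DMSO. Plasma drug concentrations followed out to 24 or 72 h. Cmax, Tmax, AUC0-24 and t1/2 derived from plasma levels.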

Homo sapiens [4] = species on record: Homo sapiens; assay: Selectivity index, ratio of IC50 for CYP2C9 (unknown origin) to IC50 for human recombinant CYP11B2
[5] = Thermodynamic solubility in phosphate free buffer pH 7.4 incubated for 24 hrs by HPLC/LCMS-MS based shake flask method; type: physicochemical; settings: read-out: Therm_solubility
[6] = Inhibition of cynomolgus monkey CYP11B1; type: ADME, Macaca fascicularis
Homo sapiens [7] = species on record: Homo sapiens; assay: Selectivity index, ratio of IC50 for CYP17 (unknown origin) to IC50 for human recombinant CYP11B2
Homo sapiens [8] = species on record: Homo sapiens; assay: Selectivity index, ratio of IC50 for CYP2C19 (unknown origin) to IC50 for human recombinant CYP11B2
Aromatase = target: T1, Aromatase (Homo sapiens, UniProt P11511); assay: Inhibition of CYP19 (unknown origin)
T1 sequence (P11511 whole entry): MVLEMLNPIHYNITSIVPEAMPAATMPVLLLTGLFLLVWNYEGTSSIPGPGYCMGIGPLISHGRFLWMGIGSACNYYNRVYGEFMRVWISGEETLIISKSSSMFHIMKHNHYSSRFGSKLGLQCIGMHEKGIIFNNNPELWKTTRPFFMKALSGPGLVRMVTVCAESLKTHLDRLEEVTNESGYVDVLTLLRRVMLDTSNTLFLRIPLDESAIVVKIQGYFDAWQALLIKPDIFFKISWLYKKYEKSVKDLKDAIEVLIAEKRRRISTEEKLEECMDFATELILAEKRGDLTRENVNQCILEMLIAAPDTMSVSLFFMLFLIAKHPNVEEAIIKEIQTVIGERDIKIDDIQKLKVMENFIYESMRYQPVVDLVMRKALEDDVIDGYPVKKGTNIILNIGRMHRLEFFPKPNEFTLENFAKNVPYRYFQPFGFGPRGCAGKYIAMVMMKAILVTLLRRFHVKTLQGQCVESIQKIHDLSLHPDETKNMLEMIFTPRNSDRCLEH

[9] = Inhibition of cynomolgus monkey CYP11B2; set-up: species or system Macaca fascicularis
Homo sapiens [10] = species on record: Homo sapiens; assay: Selectivity index, ratio of IC50 for CYP2D6 (unknown origin) to IC50 for human recombinant CYP11B2
Cynomolgus monkey [11] = assay: In vivo inhibition of CYP11B2 in cynomolgus monkey assessed as reduction in ACTH-induced plasma aldosterone AUC administered orally 10 mins prior to ACTH stimulation for 7 days; type: functional, organism-based; settings: Macaca fascicularis
Outline: (§3)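 Conscious male cynomolgus monkeys. Day 1: vehicle, then ACTH challenge to drive adrenal steroidogenesis. Repeated after 7-day recovery with oral compound at 0.2, 1 and 3 mg/kg given 10 min before ACTH. Plasma aldosterone, cortisol, DOC and 11-deoxycortisol measured and AUCs calculated. Day 8 change expressed against each animal's own day 1 steroid AUC.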

[12] = Half life in cynomolgus monkey at 1 mg/kg, po measured after 24 or 72 hrs; type: ADME, organism-based, Macaca fascicularis; settings: in vivo; outline: as §2
Cynomolgus monkey [13] = assay: In vivo inhibition of CYP11B2 in cynomolgus monkey assessed as reduction in ACTH-induced plasma aldosterone AUC at 3 mg/kg, po administered 10 mins prior to ACTH stimulation for 7 days relative to control; type: functional; settings: Macaca fascicularis; outline: as §3
[14] = AUC (0 to 24 hrs) in cynomolgus monkey at 1 mg/kg, po measured after 24 or 72 hrs; type: ADME, organism-based, Macaca fascicularis; set-up: time < 24 hr, dose 1 mg/kg, route oral; settings: in vivo; outline: as §2
[15] = Stability in cynomolgus monkey liver microsomes assessed as parent compound remaining at 1 uM measured after 65 mins by LC/MS-MS analysis; type: ADME, Macaca fascicularis, Microsome; settings: read-out: Stability
Outline: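 Parent compound percentage remaining after 65 min incubation with cynomolgus monkey liver microsomes.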

Cynomolgus monkey [16] = assay: Effect on ACTH-induced 11-deoxycortisol level in cynomolgus monkey at 0.2 to 3 mg/kg, po administered 10 mins prior to ACTH stimulation for 7 days; type: ADME, organism-based, Macaca fascicularis; settings: in vivo; outline: as §3
Cynomolgus monkey [17] = assay: Effect on ACTH-induced DOC level in cynomolgus monkey at 0.2 to 3 mg/kg, po administered 10 mins prior to ACTH stimulation for 7 days; type: ADME, organism-based, Macaca fascicularis; settings: in vivo; outline: as §3
Cynomolgus monkey [18] = assay: In vivo inhibition of CYP11B2 in cynomolgus monkey assessed as reduction in ACTH-induced plasma aldosterone AUC at 0.2 mg/kg, po administered 10 mins prior to ACTH stimulation for 7 days relative to control; type: functional; settings: Macaca fascicularis; outline: as §3
Homo sapiens [19] = species on record: Homo sapiens; assay: Selectivity index, ratio of IC50 for CYP19 (unknown origin) to IC50 for human recombinant CYP11B2
[20] = target: T2, Cytochrome P450 11B1, mitochondrial (Homo sapiens, UniProt P15538); assay: Inhibition of human recombinant CYP11B1 using deoxycortisol as substrate incubated for 60 mins by cell-based HPLC analysis; type: ADME; outline: as §1
T2 sequence (P15538 whole entry): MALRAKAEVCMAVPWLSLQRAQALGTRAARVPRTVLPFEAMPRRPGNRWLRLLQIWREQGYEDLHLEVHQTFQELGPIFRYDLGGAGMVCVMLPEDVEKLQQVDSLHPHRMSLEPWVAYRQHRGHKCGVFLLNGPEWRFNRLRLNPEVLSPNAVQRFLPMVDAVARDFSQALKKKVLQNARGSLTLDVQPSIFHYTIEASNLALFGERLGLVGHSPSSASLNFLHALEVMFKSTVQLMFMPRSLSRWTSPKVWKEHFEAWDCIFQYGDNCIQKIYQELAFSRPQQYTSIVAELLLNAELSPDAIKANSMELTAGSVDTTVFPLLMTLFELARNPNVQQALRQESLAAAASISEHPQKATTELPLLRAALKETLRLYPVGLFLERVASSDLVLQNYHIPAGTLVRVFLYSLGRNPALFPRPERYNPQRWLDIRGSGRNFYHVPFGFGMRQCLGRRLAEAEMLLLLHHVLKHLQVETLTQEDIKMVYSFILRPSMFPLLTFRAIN

[21] = target: T3, Cytochrome P450 11B2, mitochondrial (Homo sapiens, UniProt P19099); assay: Inhibition of human recombinant CYP11B2 using deoxycorticosterone as substrate incubated for 90 mins by cell-based HPLC analysis; outline: as §1
T3 sequence (P19099 whole entry): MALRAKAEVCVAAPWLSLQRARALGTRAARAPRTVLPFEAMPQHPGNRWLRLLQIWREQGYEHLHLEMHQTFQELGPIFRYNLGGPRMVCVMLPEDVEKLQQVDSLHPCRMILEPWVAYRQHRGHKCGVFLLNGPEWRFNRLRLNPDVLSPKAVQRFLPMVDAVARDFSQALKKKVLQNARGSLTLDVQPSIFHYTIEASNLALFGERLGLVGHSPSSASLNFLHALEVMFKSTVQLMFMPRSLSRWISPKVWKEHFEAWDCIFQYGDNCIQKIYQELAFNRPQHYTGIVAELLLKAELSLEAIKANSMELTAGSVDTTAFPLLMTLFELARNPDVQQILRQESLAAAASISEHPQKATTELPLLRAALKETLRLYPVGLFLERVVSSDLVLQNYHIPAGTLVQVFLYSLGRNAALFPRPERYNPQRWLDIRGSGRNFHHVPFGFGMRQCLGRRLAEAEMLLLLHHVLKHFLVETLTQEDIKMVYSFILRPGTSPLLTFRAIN

[22] = Cmax in cynomolgus monkey at 1 mg/kg, po measured after 24 or 72 hrs; type: ADME, organism-based, Macaca fascicularis; set-up: dose 1 mg/kg, route oral; settings: in vivo; outline: as §2
Cynomolgus monkey [23] = assay: In vivo inhibition of CYP11B2 in cynomolgus monkey assessed as reduction in ACTH-induced plasma aldosterone AUC at 1 mg/kg, po administered 10 mins prior to ACTH stimulation for 7 days relative to control; type: functional; settings: Macaca fascicularis; outline: as §3
Macaca fascicularis = species on record: Macaca fascicularis; assay: Selectivity index, ratio of IC50 for cynomolgus monkey CYP11B1 to IC50 for cynomolgus monkey CYP11B2
[24] = Fraction unbound in cynomolgus monkey plasma incubated for 6 hrs by HPLC-MS/MS analysis; type: ADME, cell-free, Macaca fascicularis
Cynomolgus monkey [25] = assay: Effect on ACTH-induced cortisol level in cynomolgus monkey at 0.2 to 3 mg/kg, po administered 10 mins prior to ACTH stimulation for 7 days; type: ADME, organism-based, Macaca fascicularis; settings: in vivo; outline: as §3

Fc1cc2nc(-c3cncnc3C(F)(F)F)n(C3CC3)c2cc1F
Ratio IC50 (Homo sapiens [1]): > 1000 | Ratio IC50 (Homo sapiens [2]): 190 | Tmax [3]: 2 h | Ratio IC50 (Homo sapiens [4]): > 1000 | solubility thermodynamic at 24 h [5]: 9 µM (≈ 3.06 µg/mL) | IC50 [6]: 8.85 µM | Ratio IC50 (Homo sapiens [7]): > 1000 | Ratio IC50 (Homo sapiens [8]): > 1000 | IC50 (Aromatase): 6.44 µM | IC50 [9]: 0.013 µM | Ratio IC50 (Homo sapiens [10]): > 1000 | inhibition (Cynomolgus monkey [11]): Dose-dependent effect | half-life [12]: 30 h | inhibition in vivo at 3 mg/kg (Cynomolgus monkey [13]): 93% | AUC(0-t) at 24 h [14]: 7.8 µM·h | remaining at 65 min, 1 µM [15]: 99% | Activity (Cynomolgus monkey [16]): Non-Toxic | Activity (Cynomolgus monkey [17]): Non-Toxic | inhibition in vivo at 0.2 mg/kg (Cynomolgus monkey [18]): 68% | Ratio IC50 (Homo sapiens [19]): 250 | IC50 [20]: 4.77 µM | IC50 [21]: 0.025 µM | Cmax [22]: 0.41 µM | inhibition in vivo at 1 mg/kg (Cynomolgus monkey [23]): 88% | Ratio IC50 (Macaca fascicularis): 702 | fraction unbound at 6 h [24]: 0.16 | Activity (Cynomolgus monkey [25]): Non-Toxic

Source: ChEMBL document CHEMBL4304781, “Development of Highly Selective Pyrimidine-Based Aldosterone Synthase (CYP11B2) Inhibitors” (ACS Med Chem Lett, 2019)
